Screening data as filed in PubChem BioAssay.
Shown are actives, neighbours in structure and some others; about 5.1% of the full set was active somewhere.
NF-kB expr up = compounds increasing NF-kB expression in human neuronal cells; NF-kB reporter expression; active compounds read high; fold change at 12.5 µM; 190,000 compounds, 1.6% hits; AID 1239; in the data active = fold change above about 3.3
STAT1 blocker = inhibitors of IFN-gamma induced STAT1 signaling; NIH 3T3 STAT1-luciferase reporter, luminescence; inhibition, % at 5.5 µM; 200,000 compounds, 0.35% hits;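 active = inhibition above a set limit, the mean inhibition across all tested compounds plus 3 SD, cut at about 34% in these data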;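 note: 0% = IFN-gamma with DMSO and 100% = IFN-gamma with 300 µM nifuroxazide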
APP 5'UTR act = activates APP 5'UTR luciferase reporter; 190,000 compounds, 1% hits; AID 1276; SH-SY5Y APP 5'UTR luciferase reporter, luminescence; zero percent = DMSO vehicle wells; activation, % at 2 µM;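 active = activation above a set limit, based on mean plus 3 SD of controls, cut at about 140% in these data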
STAT1 activator = increases IFN-gamma driven STAT1 reporter signal; NIH 3T3 STAT1-luciferase reporter, luminescence; 100% = IFN-gamma alone, no compound; activation (% of control), % at 5.5 µM; 200,000 compounds, 2.6% hits;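 active = activation above the screen-wide mean activation plus 3 SD, cut at about 130% in these data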;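 note: raw ratio to IFN-gamma control signal so 100% means no change and 0% no light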
STAT3 act = activators of IL-6 induced STAT3 signaling | 190,000 compounds, 0.91% hits | U3A cells, IL-6 STAT3-luciferase reporter, luminescence; 100% = signal with IL-6 EC80 alone | AID 871 | activation (% of control), % at 5.6 µM;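 active = activation above the screen-wide mean of compound activation plus 3 SD, cut at about 130% in these data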;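 note: 0% = background luminescence of wells with medium and substrate only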
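Assay system – human STAT1-deficient U3A cells with stable STAT3-luciferase reporter · Also added – IL-6 (33 ng/mL) · Schedule – compound 1 h, then IL-6 6 h at 37 °C · Technique – reporter luminescence signal · Evaluation – % activation versus median of IL-6-stimulated wells · Benchmarks – IL-6-only wells as 100% reference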
STAT3 blocker = reduces IL-6 driven STAT3 reporter signal. U3A cells, IL-6 STAT3-luciferase reporter, luminescence; host cell line lacks STAT1. inhibition, % at 5.5 µM. 190,000 compounds, 0.89% hits. AID 862;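 active = inhibition above the mean inhibition across all screened compounds plus 3 SD, cut at about 44% in these data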;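 note: 0% = DMSO only wells and 100% = 100 µM nifuroxazide control wells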
Numbers without * were called inactive; / = no result shown.

SMILES	NF-kB expr up	STAT1 blocker	APP 5'UTR act	STAT1 activator	STAT3 act	STAT3 blocker
C/C(=N\Nc1ccc(F)cc1F)c1ccc(Br)s1	1.44	-15.9	1.1	114.1	86.8	18.3
CCCC(=O)Nc1ccc(NC(=O)c2ccccc2OC)cn1	1	4.1	9.3	96.2	81.4	29.0
Cc1ccc([N+](=O)[O-])cc1N=C(c1cccc(Br)c1)N1CCOCC1	1.03	-0.7	-5.9	100.6	107.8	-1.3
Cc1nn(-c2ccccc2Cl)c(Cl)c1/C=N/Nc1nc2ccccc2s1	0.36	33.8	-39.0	69.9	39.1	73.2*
COc1ccccc1C(=O)/C=C/c1ccc(N2CCCCC2)c([N+](=O)[O-])c1	2.95	-18.3	26.4	116.5	100.5	2.4
Cn1c(=O)[nH]c(=O)c2c1nc(N1CCOCC1)n2CCSc1ncccn1	/	-2.7	1.2	101.0	114.2	-13.6
N#Cc1ccc(-c2nnnn2-c2ccc3c(c2)OCO3)cc1	1.32	-4.7	21.2	104.3	101.5	0.8
Cc1ccccc1/C(N)=N/OC(=O)/C=C/c1ccccc1	3.88*	-24.8	86.3	122.9	100.2	-3.3
NC(=O)c1ccsc1NC(=O)CSc1ccccc1F	1.82	-12.5	50.9	111.4	104.0	0.6
CCN(CC)C(=O)/C(=C/c1cccc([N+](=O)[O-])c1)NC(=O)c1ccco1	1.63	-5.7	-7.4	103.7	97.8	4.9
Cc1cc(C(=O)NCc2ccco2)no1	1.19	4.9	-1.5	95.5	97.7	2.9
Cc1onc(-c2ccccc2)c1C(=O)OCC(=O)NCc1ccc(F)cc1	1.27	9.7	-10.3	89.8	103.1	3.2
CCOC(=O)c1ccc(NC(=O)Nc2ccccn2)cc1	2	-56.6	86.8	150.6*	86.7	24.9
Cc1cccc(C)c1-n1c(C)nn(CC2CC2)c1=O	1.17	3.9	-9.8	96.0	105.4	-2.5
COc1ccc2nc(NC(=O)CSc3nnnn3C)sc2c1	2.18	-47.5	59.9	142.0*	93.9	11.4
CCN(CC)C(=S)SCC(=O)c1ccccc1	1.16	-33.4	50.7	130.1*	103.8	2.9
COc1ccc2nc(NC(=O)c3ccc4ncsc4c3)sc2c1	1.6	-45.9	115.9	141.7*	93.9	12.3
Cc1ccc(-c2cn3cccc(C)c3n2)cc1	7.72*	4.8	154.4*	96.1	76.2	29.6
COc1ccc(C(NC(=O)/C=C/c2ccco2)c2ccc(OC)c(OC)c2)cc1OC	0.97	1.6	2.5	98.5	100.2	3.4
O=[N+]([O-])c1ccccc1N/N=C\c1ccccc1Cl	3.67*	-30.2	/	127.2	96.7	9.7
O=C(Nc1cc2ccccc2oc1=O)c1ccccc1	2.29	76.3*	130.8	28.7	25.4	96.1*
Cc1cccc(NC(=O)c2c(O)c3cccc4c3n(c2=O)CC4)c1	/	-1.3	-0.1	101.2	158.4*	-69.8
Cc1ccc(-c2nc(N)sc2CC(=O)OCC(=O)NCC2CCCO2)cc1 (configuration not stated)	0.82	-1.3	-3.1	101.1	101.6	-2.0
Cc1cc(C)n(CCN(C)C(=O)CCc2nnc(CCC3CCCCC3)o2)n1	3.1	-42.7	70.3	140.0*	107.0	-2.0
N/C(=N\OC(=O)Cc1ccccc1)c1ccccc1Cl	1.64	-51.1	48.2	147.4*	100.5	1.4
SMILES	NF-kB expr up	STAT1 blocker	APP 5'UTR act	STAT1 activator	STAT3 act	STAT3 blocker
Cc1ccc(C(=O)CC(=O)c2cc(Cl)ccc2O)cc1	4.26*	-28.7	121.7	126.6	114.9	-10.7
c1cc(-c2cccs2)nc(-c2cccs2)c1	1.25	2.3	9.1	98.0	87.0	15.8
Cc1cccn2cc(-c3ccc(Cl)cc3)nc12	9.6*	9.5	254.4*	90.5	72.5	39.4
COc1ccc(NC(=O)C2=Cc3cccc(OC)c3OC2)cc1	1.7	-17.0	77.7	115.9	95.1	14.4
CCOC(=O)C1=NN(c2ccc(OC)cc2)C(c2ccccc2)CC1=O (configuration not stated)	2	4.3	12.9	101.4	119.2	-21.5
O=C1Nc2ccccc2S/C1=C/Nc1cccc(Cl)c1	2.02	-33.2	11.8	129.7*	95.6	12.8
O=C(CN1CCN(C(=O)c2ccco2)CC1)Nc1cccc([N+](=O)[O-])c1	1.09	-1.2	-2.0	100.8	99.8	5.8
COc1ccc(-c2cn3cccc(C)c3n2)cc1F	6.14*	-50.1	117.9	145.0*	101.4	3.7
CCCNC(=O)c1cc(-c2ccc(Br)cc2)on1	3.63*	-21.5	9.6	119.7	99.0	4.7
COCCOC(=O)C1=C(C)NC(=O)NC1c1ccc(-c2cc(Cl)ccc2Cl)o1 (configuration not stated)	1.07	-17.3	3.5	114.1	99.8	2.6
O=C(Nc1ccc2c3c(cccc13)CC2)c1ccc(Br)o1	2	-33.3	16.2	130.6*	91.9	16.4
CCOC(=O)C(=O)N1CCC(C(=O)OC)CC1	1.16	-1.0	-9.0	99.0	107.3	-1.8
Cn1ncc2c(=O)[nH]cnc21	1.21	-5.3	8.3	105.5	108.5	-7.5
O=C1CC(c2ccco2)CC2=C1C1c3ccccc3C(=O)N1c1ccccc1N2 (configuration not stated)	8.45*	-1.5	18.9	101.4	100.2	2.6
CCCCN1CCc2c([nH]c3ccc(C)cc23)C1=O	3.16	-55.7	123.2	150.6*	108.5	-3.4
COc1cccc(Nc2ncccc2C(=O)Nc2ccccc2)c1	0.81	-2.7	-1.5	102.4	87.7	17.8
O=C1CC(c2ccco2)CC(O)=C1C=Nc1cc(Cl)ccc1O (configuration not stated)	3.36*	10.2	0.6	90.7	107.8	-3.4
CC(NC(=O)CNC(=S)N(Cc1cccs1)C1CCCC1)c1ccccc1 (configuration not stated)	0.99	4.1	24.7	95.6	108.0	3.5
Cc1ccc(S(=O)(=O)Nc2nc3ccccc3s2)cc1	0.91	4.6	8.5	95.7	102.8	-6.5
COc1ccc(OCC(=O)Nc2nc3ccc(NC(C)=O)cc3s2)cc1	1.09	-10.3	-4.0	110.3	100.9	1.3
O=C(COc1ccccc1)Nc1nc2ccccc2[nH]1	2.57	-31.4	55.7	128.8*	75.7	31.2
O=C1NC(=O)C2(COC(c3cccc([N+](=O)[O-])c3)OC2)S1 (configuration not stated)	1.21	-3.7	3.1	103.5	107.0	-9.0
Cc1cccnc1NCc1ccc(O)c2ncccc12	8.63*	4.5	-6.2	95.9	98.6	6.4
CCCNc1nc(Cl)nc(NC(C)(C)C)n1	1.08	-3.7	6.9	102.5	108.6	2.5
COCCCN(C(C)=O)c1nc(-c2ccccc2)cs1	1.58	-41.5	9.9	138.0*	93.5	13.1
Cc1cc2nc(-c3ccc(SCC(=O)Nc4nccs4)nc3)[nH]c2cc1C	1.73	-29.4	155.8*	126.8	107.5	-10.5
Cc1ccc2nc(-c3ccccc3)cn2c1	0.96	84.5*	2.7	23.2	10.5	103.2*
